The target of experiment [1] is TGF-beta-activated kinase 1 and MAP3K7-binding protein 1 (Homo sapiens) (UniProt Q15750). As to the kind of experiment: Binding affinity to TAB1 in human NCI-H358 cells at 1 uM by mass spectrometry based pull down assay. The format is cell-based.
The target of experiment [2] is 182 kDa tankyrase-1-binding protein (Homo sapiens) (UniProt Q9C0C2). The experiment is described as follows: Binding affinity to TNKS1BP1 in human NCI-H358 cells at 1 uM by mass spectrometry based pull down assay. The format is cell-based.
The target in experiment [3] is Opioid growth factor receptor (Homo sapiens) (UniProt Q9NZT2). The experiment is described as follows: Binding affinity to OGFR in human NCI-H23 cells at 1 uM by mass spectrometry based pull down assay. Type of experiment: cell-based.
Experiment [4] has as its target Mitogen-activated protein kinase 1 (Homo sapiens) (UniProt P28482). The experiment is described as follows: Binding affinity to MAPK1 in human NCI-H23 cells at 1 uM by mass spectrometry based pull down assay. The format is cell-based.
For another experiment, the system named is NCI-H358. The experiment is described as follows: Binding affinity to XRCC5 in human NCI-H358 cells at 1 uM by mass spectrometry based pull down assay. The format is cell-based.
The target of experiment [5] is Deaminated glutathione amidase (Homo sapiens) (UniProt Q86X76). As to the kind of experiment: Binding affinity to NIT1 in human NCI-H23 cells at 1 uM by mass spectrometry based pull down assay. Type of experiment: cell-based.
The target of experiment [6] is Eukaryotic translation initiation factor 6 (Homo sapiens) (UniProt P56537). The experiment is described as follows: Binding affinity to EIF6 in human NCI-H358 cells at 1 uM by mass spectrometry based pull down assay. Type of experiment: cell-based.
In experiment [7] the target is 80S Ribosome (Homo sapiens) (UniProt P08865+P42677+P62753+P15880+P23396+P61247+P62701+P22090+P46782+P62081+P62241+P46781+P46783+P62280+P25398+P62277+P62263+P62841+P62244+P62249+P08708+P62269+P39019+P60866+P63220+P62266+P62847+P62851+P62854+P62979+P62857+P62273+P62861+P39023+P36578+P46777+Q02878+P18124+P62424+P62917+P32969+P27635+P62906+P62913+P30050+P26373+P40429+P50914+P61313+P18621+Q07020+Q02543+P84098+P46778+P35268+P62829+P62750+P83731+P61254+P61353+P46776+P46779+P47914+P62888+P62899+P62910+P49207+P42766+P18077+Q9Y3U8+P83881+P61927+P61513+P63173+P62891+P62945+P05388+P05386). The experiment is described as follows: Binding affinity to RPS12 in human NCI-H23 cells at 1 uM by mass spectrometry based pull down assay. Type of experiment: cell-based.

Experiment [8] concerns the target Actin-related protein 3 (Homo sapiens) (UniProt P61158). The experiment is described as follows: Binding affinity to ACTR3 in human NCI-H23 cells at 1 uM by mass spectrometry based pull down assay. Type of experiment: cell-based. In a few lines: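 NCI-H23 or NCI-H358 cells were grown and lysed. Lysates were incubated overnight at 4 °C with 1 μM biotinylated covalent probe or DMSO, then pulled down on streptavidin beads. Proteins were run on polyacrylamide gels and stained with Coomassie. Bands were excised, digested and identified by mass spectrometry.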

Experiment [9] deals with Ribosomal protein S6 kinase alpha-1 (Homo sapiens) (UniProt Q15418). As to the kind of experiment: Binding affinity to RPS6KA1 in human NCI-H23 cells at 1 uM by mass spectrometry based pull down assay. Type of experiment: cell-based.
Experiment [10] deals with MAP4K2 / germinal center kinase (Homo sapiens). As to the kind of experiment: Inhibition of GCK in human SKCO1 cells at 1 uM after 4 hrs using biotin labeled DIKGANLLLTLQGDVK probe by mass-spectrometric analysis relative to control.
The target of experiment [11] is Tyrosine-protein kinase SYK (Homo sapiens) (UniProt P43405). The experiment is described as follows: Inhibition of SYK in human SKCO1 cells at 1 uM after 4 hrs using biotin labeled ISDFGLSKALR probe by mass-spectrometric analysis relative to control. The format is cell-based. In a few lines:
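Live SK-CO-1 cells exposed to compound at 1 μM or DMSO for 4 h (KiNativ). Lysates then labeled with lysine-reactive ATP/ADP-biotin probe, and probe-labeled kinase peptides quantified by mass spectrometry. Percent inhibition of probe-dependent recovery calculated relative to DMSO-treated cells.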

The target of experiment [12] is T1, Mitogen-activated protein kinase kinase kinase 7 (Homo sapiens) (UniProt O43318).
T1 sequence (whole entry): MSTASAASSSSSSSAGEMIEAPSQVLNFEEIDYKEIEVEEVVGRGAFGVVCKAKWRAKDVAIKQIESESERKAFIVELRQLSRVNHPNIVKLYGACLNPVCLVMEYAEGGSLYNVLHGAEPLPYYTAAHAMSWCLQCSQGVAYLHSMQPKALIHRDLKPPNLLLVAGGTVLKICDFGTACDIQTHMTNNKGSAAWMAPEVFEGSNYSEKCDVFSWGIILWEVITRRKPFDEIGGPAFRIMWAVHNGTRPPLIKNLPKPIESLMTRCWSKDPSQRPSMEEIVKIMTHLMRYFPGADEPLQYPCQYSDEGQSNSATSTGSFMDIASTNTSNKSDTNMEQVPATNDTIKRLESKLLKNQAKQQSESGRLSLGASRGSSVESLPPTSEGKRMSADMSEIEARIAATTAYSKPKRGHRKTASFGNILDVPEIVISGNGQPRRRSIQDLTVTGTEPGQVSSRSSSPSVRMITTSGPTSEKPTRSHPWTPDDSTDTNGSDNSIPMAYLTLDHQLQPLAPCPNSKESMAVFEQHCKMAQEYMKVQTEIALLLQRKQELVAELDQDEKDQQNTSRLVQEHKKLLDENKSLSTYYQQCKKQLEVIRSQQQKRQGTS
The following applies: 0.6 uM.

Experiment [13] deals with T1, Mitogen-activated protein kinase kinase kinase 7 (Homo sapiens). Conditions: 0.6 uM. This is another data set of the same source.
Experiment [14] addresses Phosphatidylinositol 3-kinase catalytic subunit type 3 (Homo sapiens) (UniProt Q8NEB9). As to the kind of experiment: Inhibition of PIK3C3 in human SKCO1 cells at 1 uM after 4 hrs using biotin labeled TEDGGKYPVIFKHGDDLRQDQLILQIISLMDK probe by mass-spectrometric analysis relative to control. Type of experiment: cell-based.
In experiment [15] the target is Mitogen-activated protein kinase 7 (Homo sapiens) (UniProt Q13164). As to the kind of experiment: Inhibition of Erk5 in human SKCO1 cells at 1 uM after 4 hrs using biotin labeled DLKPSNLLVNENCELK probe by mass-spectrometric analysis relative to control. The format is cell-based.
The target of experiment [16] is Ephrin type-B receptor 2 (Homo sapiens) (UniProt P29323). The experiment is described as follows: Inhibition of EphB2 in human SKCO1 cells at 1 uM after 4 hrs using biotin labeled FLEDDTSDPTYTSALGGKIPIR probe by mass-spectrometric analysis relative to control. Type of experiment: cell-based.
In experiment [17] the target is Ribosomal protein S6 kinase alpha-1 (Homo sapiens) (UniProt Q15418). As to the kind of experiment: Inhibition of RSK1 domain2 in human SKCO1 cells at 1 uM after 4 hrs using biotin labeled DLKPSNILYVDESGNPECLR probe by mass-spectrometric analysis relative to control. The format is cell-based.
Experiment [18] can be described thus: Antiproliferative activity against human URMC6 cells harboring wild type KRAS after 72 hrs by CellTiter-Glo assay. The format is functional, cell-based. On the technique in general: Cellular ATP, detected with luciferase, serves as a proxy for viable cell number.

Activity calls are given as the source filed them. The rule behind the calls is not given here.

Sequence of Ribosomal protein S6 kinase alpha-1 (Homo sapiens) (Q15418 whole entry, the tested form may be a part): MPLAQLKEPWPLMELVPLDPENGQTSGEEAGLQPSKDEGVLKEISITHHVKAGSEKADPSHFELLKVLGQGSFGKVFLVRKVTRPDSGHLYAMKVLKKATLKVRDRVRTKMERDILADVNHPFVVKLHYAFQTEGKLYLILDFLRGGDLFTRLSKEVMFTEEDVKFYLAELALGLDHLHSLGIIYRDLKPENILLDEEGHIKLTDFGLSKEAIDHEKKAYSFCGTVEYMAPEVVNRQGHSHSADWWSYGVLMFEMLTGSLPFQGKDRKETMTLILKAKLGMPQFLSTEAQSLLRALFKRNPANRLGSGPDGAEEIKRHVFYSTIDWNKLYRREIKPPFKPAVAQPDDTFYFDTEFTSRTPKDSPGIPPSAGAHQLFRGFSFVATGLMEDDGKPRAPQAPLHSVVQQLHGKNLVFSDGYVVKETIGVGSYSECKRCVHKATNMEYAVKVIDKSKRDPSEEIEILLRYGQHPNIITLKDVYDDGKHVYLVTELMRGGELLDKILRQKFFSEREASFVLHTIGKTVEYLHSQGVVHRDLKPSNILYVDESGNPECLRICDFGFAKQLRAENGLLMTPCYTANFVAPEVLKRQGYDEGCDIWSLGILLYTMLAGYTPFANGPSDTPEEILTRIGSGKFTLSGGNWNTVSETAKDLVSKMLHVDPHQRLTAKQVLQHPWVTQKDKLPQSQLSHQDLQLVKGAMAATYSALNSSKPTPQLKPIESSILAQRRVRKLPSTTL
Sequence of Ephrin type-B receptor 2 (Homo sapiens) (P29323 whole entry, the tested form may be a part): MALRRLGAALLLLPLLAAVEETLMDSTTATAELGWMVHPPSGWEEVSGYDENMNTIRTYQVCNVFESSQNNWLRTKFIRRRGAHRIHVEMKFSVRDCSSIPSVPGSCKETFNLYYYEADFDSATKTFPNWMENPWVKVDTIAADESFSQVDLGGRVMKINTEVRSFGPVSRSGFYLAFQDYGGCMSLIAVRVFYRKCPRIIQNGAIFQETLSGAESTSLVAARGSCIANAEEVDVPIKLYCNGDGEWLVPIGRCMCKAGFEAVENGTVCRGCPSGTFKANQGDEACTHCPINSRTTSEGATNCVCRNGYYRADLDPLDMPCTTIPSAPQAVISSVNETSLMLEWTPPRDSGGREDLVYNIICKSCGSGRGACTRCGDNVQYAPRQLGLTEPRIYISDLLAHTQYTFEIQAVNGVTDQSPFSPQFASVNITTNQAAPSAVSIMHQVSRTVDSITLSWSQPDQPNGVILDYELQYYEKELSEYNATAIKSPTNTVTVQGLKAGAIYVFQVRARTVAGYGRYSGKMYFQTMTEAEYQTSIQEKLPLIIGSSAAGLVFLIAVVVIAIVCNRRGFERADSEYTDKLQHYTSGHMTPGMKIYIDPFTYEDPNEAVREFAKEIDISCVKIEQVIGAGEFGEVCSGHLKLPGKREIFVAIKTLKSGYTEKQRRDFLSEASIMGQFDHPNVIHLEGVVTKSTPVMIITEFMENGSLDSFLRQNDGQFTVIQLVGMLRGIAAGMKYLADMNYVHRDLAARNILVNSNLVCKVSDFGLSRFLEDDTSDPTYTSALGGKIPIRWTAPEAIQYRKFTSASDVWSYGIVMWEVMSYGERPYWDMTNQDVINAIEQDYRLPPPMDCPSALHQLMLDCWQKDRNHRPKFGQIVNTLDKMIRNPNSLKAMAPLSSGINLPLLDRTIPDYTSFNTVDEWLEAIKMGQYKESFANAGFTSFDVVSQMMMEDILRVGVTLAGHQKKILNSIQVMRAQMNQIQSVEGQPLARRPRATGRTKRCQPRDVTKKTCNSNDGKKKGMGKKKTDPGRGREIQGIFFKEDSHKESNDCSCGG
Sequence of Phosphatidylinositol 3-kinase catalytic subunit type 3 (Homo sapiens) (Q8NEB9 whole entry): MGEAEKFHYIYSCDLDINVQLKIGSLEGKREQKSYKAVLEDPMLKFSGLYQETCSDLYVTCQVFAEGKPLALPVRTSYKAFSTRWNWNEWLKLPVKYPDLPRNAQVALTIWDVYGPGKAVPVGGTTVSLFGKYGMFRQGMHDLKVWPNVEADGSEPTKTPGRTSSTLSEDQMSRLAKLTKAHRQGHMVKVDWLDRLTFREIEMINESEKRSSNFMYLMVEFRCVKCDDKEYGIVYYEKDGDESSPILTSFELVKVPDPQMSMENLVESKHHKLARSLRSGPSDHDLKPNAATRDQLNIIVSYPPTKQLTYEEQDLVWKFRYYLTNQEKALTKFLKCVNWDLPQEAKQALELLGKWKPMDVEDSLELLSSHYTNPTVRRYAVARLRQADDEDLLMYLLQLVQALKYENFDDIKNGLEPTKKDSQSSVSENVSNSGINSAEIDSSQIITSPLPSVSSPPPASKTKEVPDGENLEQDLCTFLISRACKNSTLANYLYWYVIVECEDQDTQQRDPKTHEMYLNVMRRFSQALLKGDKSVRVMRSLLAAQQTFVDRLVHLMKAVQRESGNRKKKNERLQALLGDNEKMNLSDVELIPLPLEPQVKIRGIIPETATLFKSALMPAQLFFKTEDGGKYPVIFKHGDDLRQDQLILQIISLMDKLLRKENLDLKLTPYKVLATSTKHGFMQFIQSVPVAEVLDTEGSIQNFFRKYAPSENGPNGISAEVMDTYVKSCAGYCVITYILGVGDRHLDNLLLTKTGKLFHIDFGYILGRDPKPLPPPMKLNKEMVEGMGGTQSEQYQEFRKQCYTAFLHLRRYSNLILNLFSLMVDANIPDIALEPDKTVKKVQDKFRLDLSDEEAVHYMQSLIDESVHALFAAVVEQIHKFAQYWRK
Sequence of Mitogen-activated protein kinase 7 (Homo sapiens) (Q13164 2-816 limits assumed): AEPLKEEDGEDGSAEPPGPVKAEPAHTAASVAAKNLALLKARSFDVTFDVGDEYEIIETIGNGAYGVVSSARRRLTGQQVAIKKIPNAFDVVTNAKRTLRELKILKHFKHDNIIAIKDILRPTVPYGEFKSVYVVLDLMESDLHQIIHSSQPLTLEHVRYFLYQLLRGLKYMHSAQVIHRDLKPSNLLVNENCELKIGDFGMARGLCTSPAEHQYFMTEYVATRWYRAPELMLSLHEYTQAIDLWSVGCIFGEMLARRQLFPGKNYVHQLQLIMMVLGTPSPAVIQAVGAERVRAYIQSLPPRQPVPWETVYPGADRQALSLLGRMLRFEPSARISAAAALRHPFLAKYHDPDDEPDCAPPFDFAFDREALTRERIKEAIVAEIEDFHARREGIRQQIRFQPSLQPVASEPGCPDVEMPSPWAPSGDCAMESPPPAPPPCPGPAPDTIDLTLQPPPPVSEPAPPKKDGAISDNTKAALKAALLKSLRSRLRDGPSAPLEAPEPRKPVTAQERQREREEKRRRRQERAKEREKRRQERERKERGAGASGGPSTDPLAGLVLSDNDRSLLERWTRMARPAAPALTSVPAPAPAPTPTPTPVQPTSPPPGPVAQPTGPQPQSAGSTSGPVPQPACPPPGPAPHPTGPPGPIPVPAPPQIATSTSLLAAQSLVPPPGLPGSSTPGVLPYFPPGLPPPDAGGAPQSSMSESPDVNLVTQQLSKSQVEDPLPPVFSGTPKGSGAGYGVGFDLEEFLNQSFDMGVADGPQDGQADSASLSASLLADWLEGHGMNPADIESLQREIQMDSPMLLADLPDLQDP
Sequence of TGF-beta-activated kinase 1 and MAP3K7-binding protein 1 (Homo sapiens) (Q15750 whole entry): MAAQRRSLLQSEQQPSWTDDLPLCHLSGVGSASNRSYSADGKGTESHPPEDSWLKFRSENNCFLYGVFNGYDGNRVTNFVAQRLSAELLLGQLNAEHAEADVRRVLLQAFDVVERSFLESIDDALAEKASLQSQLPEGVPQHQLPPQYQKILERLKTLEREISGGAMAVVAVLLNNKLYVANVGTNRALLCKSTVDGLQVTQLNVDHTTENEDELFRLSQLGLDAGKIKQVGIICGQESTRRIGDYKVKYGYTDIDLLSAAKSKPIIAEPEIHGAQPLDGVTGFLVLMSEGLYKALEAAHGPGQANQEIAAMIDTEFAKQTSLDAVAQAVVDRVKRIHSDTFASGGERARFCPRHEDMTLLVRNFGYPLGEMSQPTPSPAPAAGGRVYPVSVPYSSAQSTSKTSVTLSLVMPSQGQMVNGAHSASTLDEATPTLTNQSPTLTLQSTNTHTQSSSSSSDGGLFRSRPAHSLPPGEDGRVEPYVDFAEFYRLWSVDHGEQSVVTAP
Sequence of Opioid growth factor receptor (Homo sapiens) (Q9NZT2 whole entry): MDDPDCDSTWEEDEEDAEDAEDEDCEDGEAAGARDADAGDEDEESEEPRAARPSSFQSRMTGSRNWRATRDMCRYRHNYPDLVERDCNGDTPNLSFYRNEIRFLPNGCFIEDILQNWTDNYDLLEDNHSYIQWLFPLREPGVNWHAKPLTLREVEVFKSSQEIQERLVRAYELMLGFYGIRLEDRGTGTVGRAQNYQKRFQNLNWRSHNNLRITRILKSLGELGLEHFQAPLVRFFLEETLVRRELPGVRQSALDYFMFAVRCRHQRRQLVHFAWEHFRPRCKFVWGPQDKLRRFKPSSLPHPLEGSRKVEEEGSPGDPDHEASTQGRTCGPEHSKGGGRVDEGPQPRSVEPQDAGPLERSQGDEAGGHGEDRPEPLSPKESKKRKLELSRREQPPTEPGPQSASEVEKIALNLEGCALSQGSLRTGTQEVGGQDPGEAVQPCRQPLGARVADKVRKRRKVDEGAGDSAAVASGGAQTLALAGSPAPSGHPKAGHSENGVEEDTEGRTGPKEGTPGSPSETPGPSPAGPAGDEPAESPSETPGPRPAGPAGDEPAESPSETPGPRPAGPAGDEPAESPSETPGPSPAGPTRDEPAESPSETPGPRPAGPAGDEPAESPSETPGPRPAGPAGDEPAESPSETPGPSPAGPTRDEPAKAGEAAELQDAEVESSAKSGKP
Sequence of Mitogen-activated protein kinase 1 (Homo sapiens) (P28482 whole entry): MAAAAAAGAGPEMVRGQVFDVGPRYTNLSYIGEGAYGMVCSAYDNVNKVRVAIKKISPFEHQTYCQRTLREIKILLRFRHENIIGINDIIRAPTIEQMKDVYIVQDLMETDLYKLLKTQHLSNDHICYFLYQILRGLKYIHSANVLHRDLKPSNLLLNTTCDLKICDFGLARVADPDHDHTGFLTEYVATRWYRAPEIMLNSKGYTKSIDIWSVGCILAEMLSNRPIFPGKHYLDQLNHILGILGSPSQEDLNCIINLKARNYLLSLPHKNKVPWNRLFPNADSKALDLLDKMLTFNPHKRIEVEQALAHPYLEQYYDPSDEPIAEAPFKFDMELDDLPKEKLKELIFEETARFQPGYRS

Take `C=CC(=O)Nc1ccccc1Nc1nc(Nc2ccc(N3CCN(CCOCCOCCOCCNC(=O)CCCC[C@@H]4SC[C@@H]5NC(=O)N[C@@H]54)CC3)cc2)ncc1Cl`: the result (in experiment [1]; in experiment [2]; in experiment [3]; in [4]; in the experiment with NCI-H358; in experiment [5]) was Active. The outcome in [6], in experiment [7], in experiment [8] and in experiment [9] was Active.

Turning to `C=CC(=O)Nc1ccccc1Nc1nc(Nc2ccc(N3CCN(C)CC3)cc2)ncc1Cl`, the inhibition in experiment [10] is 37.1%; in experiment [11] it was -1.2%; in experiment [14], 21.1%. In addition, the inhibition result in experiment [12] and in [13] was “Active” throughout.

Consider `COc1cc(O)c2c(c1)/C=C/C[C@H](O)[C@H](O)C(=O)/C=C\C[C@H](C)OC2=O`, for which the inhibition in experiment [15] worked out at 12.4%; in experiment [16] it was 24.2%; in experiment [17], 6.4%; in [14], 15.1%. Besides, the inhibition entry in experiment [12] and in experiment [13] was “Active” throughout. Also, the IC50 in experiment [18] stood at 1.45 µM.

For the molecule `C=CC(=O)Nc1ccccc1Oc1nc(Nc2cnn(CCOC)c2)ncc1Cl`, the inhibition in [10] is 34.3%; in experiment [11], -0.4%; in [15], 11.6%; in [16], 13.7%; in experiment [17], 12.8%. This molecule returned an IC50 in experiment [18] of 2.62 µM.

As a reminder, the inhibition is the relative decrease from the control value, in per cent. In general, IC50 refers to the point on the concentration scale where inhibition reaches its midpoint. Lower therefore signals higher potency.

For the origin of these results see ChEMBL document CHEMBL4118021, “Studies of TAK1-centered polypharmacology with novel covalent TAK1 inhibitors” (Bioorg Med Chem, 2017).
